From ChEMBL document CHEMBL1177835, “A note to the biological activity of benzoxazine derivatives containing the thioxo group” (Eur J Med Chem, 2010)
≈ marks a conversion by molar mass, not a printed value.

Columns and labels:
[1] = tested on: Mycobacterium tuberculosis; assay: Antimycobacterial activity against Mycobacterium tuberculosis CNCTC My 331/88 after 14 days by microdilution method; format: functional; conditions: CNCTC My 331/88, 336 h
In short: (§1)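 MIC determined by a dilution micromethod. Strains came from the Czech National Collection of Type Cultures, Prague. Compounds were added to the medium as DMSO solutions. Each inoculum was also plated in parallel on Löwenstein–Jensen medium to check its sterility and growth. The M. avium strain is identical with ATCC 25291 and resistant to INH.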

[2] = tested on: Mycobacterium tuberculosis; assay: Antimycobacterial activity against Mycobacterium tuberculosis CNCTC My 331/88 after 21 days by microdilution method; format: functional; conditions: CNCTC My 331/88, 504 h; in short: as §1
[3] = tested on: Mycobacterium avium; assay: Antimycobacterial activity against Mycobacterium avium CNCTC My 330/88 after 14 days by microdilution method; format: functional; conditions: CNCTC My 330/88, 336 h; in short: as §1
[4] = tested on: Mycobacterium avium; assay: Antimycobacterial activity against Mycobacterium avium CNCTC My 330/88 after 21 days by microdilution method; format: functional; conditions: CNCTC My 330/88, 504 h; in short: as §1
[5] = tested on: Mycobacterium kansasii; assay: Antimycobacterial activity against Mycobacterium kansasii CNCTC My 235/80 after 14 days by microdilution method; format: functional; conditions: CNCTC My 235/80, 336 h
In short: (§2)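 Dilution micromethod for MIC; compounds added to medium as DMSO solutions. Each strain also inoculated onto Löwenstein–Jensen medium to control inoculum sterility and growth. Strain 6509/96 is a clinical isolate; CNCTC strains from the Czech national type culture collection.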

[6] = tested on: Mycobacterium kansasii; assay: Antimycobacterial activity against Mycobacterium kansasii CNCTC My 235/80 after 21 days by microdilution method; format: functional; conditions: CNCTC My 235/80, 504 h; in short: as §2
[7] = tested on: Mycobacterium kansasii; assay: Antimycobacterial activity against Mycobacterium kansasii 6509/96 after 14 days by microdilution method; format: functional; conditions: 6509/96, 336 h; in short: as §2
[8] = tested on: Mycobacterium kansasii; assay: Antimycobacterial activity against Mycobacterium kansasii 6509/96 after 21 days by microdilution method; format: functional; conditions: 6509/96, 504 h; in short: as §2
[9] = tested on: HeLa; assay: Cytotoxicity against human HeLa cells after 72 hrs by using methylene blue staining; format: functional, cell-based
In short: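 HeLa cells in RPMI 1640 with supplements, preincubated 48 h without compound. Compound dilutions were then applied to subconfluent monolayers for 72 h at 37 °C, 5% CO2. Cells were glutaraldehyde-fixed, stained with 0.05% methylene blue, eluted with 0.33 N HCl and read at OD 660 nm. CC50 taken at 50% intersection versus negative control.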

[10] = tested on: K562; assay: Antiproliferative activity against human K562 cells after 72 hrs by celltiter-blue assay; format: functional, cell-based
In short: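 K-562 grown in RPMI 1640 with ultraglutamine, gentamicin, 10% heat-inactivated FBS at 37 °C; about 10,000 cells/well. Compounds dissolved in DMSO and diluted in DMEM, incubated 72 h at 37 °C, 5% CO2. Viability read by CellTiter-Blue resazurin reduction. GI50 taken where the dose-response curve crosses 50% of untreated control.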

[11] = tested on: HUVEC; assay: Antiproliferative activity against HUVEC after 72 hrs by using methylene blue staining; format: cell-based; conditions: human
In short: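 HUVEC in culture medium with ultraglutamine, gentamicin, 10% heat-inactivated FBS, 37 °C. Harvested in log phase by trypsinization; about 10,000 cells/well. Compounds in DMSO, diluted in DMEM, incubated 72 h at 37 °C, 5% CO2. Cells then glutaraldehyde-fixed, stained with 0.05% methylene blue for 15 min, eluted with 0.33 N HCl, OD 660 nm. GI50 taken at 50% intersection versus untreated control.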

Row | Structure (SMILES) | MIC [1] [µM] | MIC [2] [µM] | MIC [3] [µM] | MIC [4] [µM] | MIC [5] [µM] | MIC [6] [µM] | MIC [7] [µM] | MIC [8] [µM] | Activity [9] | Activity [10] | Activity [11]
1 | Cc1ccc2oc(=O)n(Cc3ccccc3)c(=O)c2c1 | 32 (≈ 8.55 µg/mL) | 62.5 (≈ 16.7 µg/mL) | 32 (≈ 8.55 µg/mL) | 62.5 (≈ 16.7 µg/mL) | 62.5 (≈ 16.7 µg/mL) | 62.5 (≈ 16.7 µg/mL) | 62.5 (≈ 16.7 µg/mL) | 125 (≈ 33.4 µg/mL) | Toxic | Toxic | Toxic
2 | O=c1oc2ccc(Br)cc2c(=O)n1Cc1ccc(Cl)c(Cl)c1 | 32 (≈ 12.8 µg/mL) | 32 (≈ 12.8 µg/mL) | 32 (≈ 12.8 µg/mL) | 32 (≈ 12.8 µg/mL) | 62.5 (≈ 25.1 µg/mL) | 62.5 (≈ 25.1 µg/mL) | 62.5 (≈ 25.1 µg/mL) | 62.5 (≈ 25.1 µg/mL) | Toxic | Toxic | Toxic
3 | S=c1oc2ccccc2c(=S)n1Cc1ccccc1 | 1 (≈ 0.285 µg/mL) | 1 (≈ 0.285 µg/mL) | 1 (≈ 0.285 µg/mL) | 1 (≈ 0.285 µg/mL) | 2 (≈ 0.571 µg/mL) | 2 (≈ 0.571 µg/mL) | 1 (≈ 0.285 µg/mL) | 2 (≈ 0.571 µg/mL) | – | – | –
4 | Fc1ccc(Cn2c(=S)oc3ccc(Cl)cc3c2=S)cc1 | 1 (≈ 0.338 µg/mL) | 2 (≈ 0.676 µg/mL) | 8 (≈ 2.7 µg/mL) | 16 (≈ 5.41 µg/mL) | 8 (≈ 2.7 µg/mL) | 16 (≈ 5.41 µg/mL) | 8 (≈ 2.7 µg/mL) | 16 (≈ 5.41 µg/mL) | – | – | –
5 | O=c1oc2ccc(Cl)cc2c(=S)n1Cc1ccc(F)cc1 | 1 (≈ 0.322 µg/mL) | 1 (≈ 0.322 µg/mL) | 4 (≈ 1.29 µg/mL) | 4 (≈ 1.29 µg/mL) | 4 (≈ 1.29 µg/mL) | 8 (≈ 2.57 µg/mL) | 4 (≈ 1.29 µg/mL) | 4 (≈ 1.29 µg/mL) | Toxic | Toxic | Toxic
6 | S=c1oc2ccc(Br)cc2c(=S)n1Cc1ccc(Cl)c(Cl)c1 | 4 (≈ 1.73 µg/mL) | 8 (≈ 3.47 µg/mL) | 16 (≈ 6.93 µg/mL) | 16 (≈ 6.93 µg/mL) | 16 (≈ 6.93 µg/mL) | 32 (≈ 13.9 µg/mL) | 16 (≈ 6.93 µg/mL) | 32 (≈ 13.9 µg/mL) | – | – | –
7 | NNC(=O)c1ccncc1 [ISONIAZID] | 1 (≈ 0.137 µg/mL) | 1 (≈ 0.137 µg/mL) | > 250 | > 250 | > 250 | > 250 | 8 (≈ 1.1 µg/mL) | 8 (≈ 1.1 µg/mL) | – | – | –
8 | O=c1oc2ccc(Cl)cc2c(=O)n1Cc1ccc(Cl)c(Cl)c1 | 16 (≈ 5.71 µg/mL) | 16 (≈ 5.71 µg/mL) | 16 (≈ 5.71 µg/mL) | 32 (≈ 11.4 µg/mL) | 62.5 (≈ 22.3 µg/mL) | 62.5 (≈ 22.3 µg/mL) | 62.5 (≈ 22.3 µg/mL) | 62.5 (≈ 22.3 µg/mL) | Toxic | Toxic | Toxic
9 | O=c1oc2ccccc2c(=O)n1Cc1ccc(Cl)c(Cl)c1 | 32 (≈ 10.3 µg/mL) | 32 (≈ 10.3 µg/mL) | 32 (≈ 10.3 µg/mL) | 32 (≈ 10.3 µg/mL) | 62.5 (≈ 20.1 µg/mL) | 62.5 (≈ 20.1 µg/mL) | 62.5 (≈ 20.1 µg/mL) | 62.5 (≈ 20.1 µg/mL) | Toxic | Toxic | Toxic
10 | O=c1oc2ccc(Cl)cc2c(=S)n1Cc1ccccc1 | 1 (≈ 0.304 µg/mL) | 2 (≈ 0.608 µg/mL) | 4 (≈ 1.22 µg/mL) | 8 (≈ 2.43 µg/mL) | 8 (≈ 2.43 µg/mL) | 8 (≈ 2.43 µg/mL) | 4 (≈ 1.22 µg/mL) | 4 (≈ 1.22 µg/mL) | Toxic | Toxic | Toxic
11 | O=c1oc2ccccc2c(=S)n1Cc1ccc(Cl)c(Cl)c1 | 1 (≈ 0.338 µg/mL) | 1 (≈ 0.338 µg/mL) | 1 (≈ 0.338 µg/mL) | 1 (≈ 0.338 µg/mL) | 2 (≈ 0.676 µg/mL) | 4 (≈ 1.35 µg/mL) | 2 (≈ 0.676 µg/mL) | 4 (≈ 1.35 µg/mL) | Toxic | Toxic | Toxic
12 | S=c1oc2ccccc2c(=S)n1Cc1ccc(Cl)c(Cl)c1 | 1 (≈ 0.354 µg/mL) | 2 (≈ 0.709 µg/mL) | 0.5 (≈ 0.177 µg/mL) | 0.5 (≈ 0.177 µg/mL) | 4 (≈ 1.42 µg/mL) | 4 (≈ 1.42 µg/mL) | 4 (≈ 1.42 µg/mL) | 4 (≈ 1.42 µg/mL) | – | – | –
13 | S=c1oc2ccc(Br)cc2c(=S)n1Cc1ccccc1 | 1 (≈ 0.364 µg/mL) | 2 (≈ 0.729 µg/mL) | 8 (≈ 2.91 µg/mL) | 8 (≈ 2.91 µg/mL) | 8 (≈ 2.91 µg/mL) | 8 (≈ 2.91 µg/mL) | 4 (≈ 1.46 µg/mL) | 8 (≈ 2.91 µg/mL) | – | – | –
